Source: article PMC8867604 (European journal of pharmacology, 2020)
Like-named read-outs stand apart in the source and are kept apart here. Residues, ends and D or L forms follow the SMILES beside them. *: point of attachment. Cbz = O=C(OCc1ccccc1)*; OtBu = CC(C)(C)O*

Key:
Assay type in all cases: cell-based, human
HEK293 cells = conditions: for IC50: Homo sapiens, HEK293, 24 h, read-out: IC50 (cell viability)
NF-κB [1] = experiment: NF-κB luciferase reporter assay, antagonists with TNFα stimulation; conditions: for mode of action on NF-κB signaling / effect on NF-κB expression / effect on NF-κB pathway activity: TNFα stimulated, 24 h; for EC50: Homo sapiens, HEK293, 24 h, read-out: EC50 (NF-kB reporter); for effect on NF-κB pathway activity: at low micromolar concentrations
MAF1329 ependymoma cells = test system: MAF1329 ependymoma cells
NF-κB [2] = experiment: NF-κB luciferase reporter assay, agonists without TNFα; conditions: HEK293 reporter cells, no TNFα, 24 h
In short: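 HEK293 stable NF-κB GFP-luciferase reporter line grown in DMEM with 10% FBS and 1% pen/strep at 37°C, 5% CO2. Seeded 1x10^4/well (96-well) or 1x10^3/well (384-well) 12 h before dosing across a concentration range in fresh medium, with vehicle-only controls. Incubated 24 h, then luminescence read. Drug/vehicle luminescence ratio plotted against log10 concentration to derive EC50. Triplicate or quadruplicate doses, ≥3 experiments.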

[3] = at low micromolar concentrations
[4] = at low or mid-range micromolar concentrations

O=C(Nc1cc(C(F)(F)F)cc(C(F)(F)F)c1)c1cc(Cl)ccc1O [IMD 0354]
IC50 (HEK293 cells): 1560 nM
effect on cell viability (HEK293 cells; at low concentrations): did not result in a decrease of cell viability
mode of action on NF-κB signaling (NF-κB [1]; HEK-293 reporter cells): work antagonistically
EC50 (NF-κB [1]): 292 nM

NC(=O)Nc1sc(-c2ccc(F)cc2)cc1C(N)=O [TCPA-1, 2-[(Aminocarbonyl)amino]-5-(4-fluorophenyl)-3-thiophenecarboxamide]
effect on cell viability (HEK293 cells; at low concentrations): did not result in a decrease of cell viability
EC50 (NF-κB [1]): < 1 nM

[O-][S+](c1ccccc1)c1ccc2nnnn2n1 (stereo not drawn) [Ro106–9920]
effect on cell viability (HEK293 cells): did not result in a decrease of cell viability

O=c1cc(-c2ccc(O)c(O)c2)oc2cc(O)cc(O)c12 [Luteolin]
IC50 (HEK293 cells): > 100000 nM
effect on NF-κB expression (NF-κB [1]; HEK-293 reporter cells): no specific effect
EC50 (NF-κB [1]): 35000 nM

COc1cc(O)cc(O)c1C(=O)/C=C/c1ccccc1 [Cardamonin]
effect on cell viability (HEK293 cells; [3]): without effecting cell viability
effect on NF-κB pathway activity (NF-κB [1]): act as agonists and increased pathway activity
change in cell viability of MAF1329 (MAF1329 ependymoma cells; C11orf95-RELA fusion positive ependymoma cell culture): no change in cell viability

Cc1ccc(S(=O)(=O)/C=C/C#N)cc1 [BAY 11–7082]
cytotoxic effect (HEK293 cells): no cytotoxic effect
effect on NF-κB expression (NF-κB [1]; [4]): agonistic effect

CC[C@H](C)[C@H](NC(=O)OCc1ccccc1)C(=O)N[C@@H](CCC(=O)OC(C)(C)C)C(=O)N[C@@H](C)C(=O)N[C@H](C=O)CC(C)C [PSI] (Cbz-IE(OtBu)AL-aldehyde)
effect on cell viability (HEK293 cells): without effecting cell viability
effect on NF-κB pathway activity (NF-κB [1]): act as agonists and increased pathway activity

CC(C)(C)c1ccc(S(=O)(=O)/C=C/C#N)cc1 [BAY 11–7085]
cytotoxic effect (HEK293 cells): no cytotoxic effect
effect on NF-κB expression (NF-κB [1]; [4]): agonistic effect

O=C(c1ccc(Nc2nccc(-c3cc4ccccc4s3)n2)cc1)N1CCC(N2CCCC2)CC1 [IKK-16]
effect on cell viability (HEK293 cells): no specific effect
effect on NF-κB expression (NF-κB [1]; HEK-293 reporter cells): no specific effect

Br.Cc1cc2nc(NCCCO)n(CC(=O)c3cc(C(C)(C)C)c(O)c(C(C)(C)C)c3)c2cc1C [CID 2858522]
cytotoxic effect (HEK293 cells): no cytotoxic effect
effect on NF-κB expression (NF-κB [1]; [4]): agonistic effect

C[C@]1(CO)CN(c2cc(C(=O)Nc3ccc4c(c3)-c3c(c(C(N)=O)nn3-c3ccc(F)cc3)CC4)c(Cl)cn2)C[C@@]1(C)CO [PF-184]
effect on cell viability (HEK293 cells): did not result in a decrease of cell viability
mode of action on NF-κB signaling (NF-κB [1]; HEK-293 reporter cells): work antagonistically

CS(=O)(=O)N1CCN(Cc2cc3nc(-c4cccc5[nH]ncc45)nc(N4CCOCC4)c3s2)CC1 [Pictalisib, 2-(1 H -Indazol-4-yl)-6-(4-methanesulfonyl-piperazin-1-ylmethyl)-4-morpholin-4-yl-thieno[3,2-d]pyrimidine]
IC50 (HEK293 cells): 7470 nM
EC50 (NF-κB [1]): 4270 nM

CC1=C(O)C(=O)C=C2C1=CC=C1[C@@]2(C)CC[C@@]2(C)[C@@H]3C[C@](C)(C(=O)O)CC[C@]3(C)CC[C@]12C [Celastrol]
IC50 (HEK293 cells): 475 nM
effect on cell viability (HEK293 cells; [3]): without effecting cell viability
EC50 (NF-κB [1]): 82 nM
effect on NF-κB pathway activity (NF-κB [1]): act as agonists and increased pathway activity
IC50 (MAF1329 ependymoma cells; Homo sapiens, read-out: IC50 (cell viability of MAF1329)): 1700 nM

CCNC(=O)[C@H]1O[C@@H](n2cnc3c(N)nc(NCCc4ccc(CCC(=O)O)cc4)nc32)[C@H](O)[C@@H]1O [CGS 21680]
NF-κB agonist effect (NF-κB [2]): no effect

C=C(C)[C@@H]1CC[C@]2(C(=O)O)CC[C@]3(C)[C@H](CC[C@@H]4[C@@]5(C)CC[C@H](O)C(C)(C)[C@@H]5CC[C@]43C)[C@@H]12 [betulinic acid, Betulinic acid]
concentration at which NF-κB agonist activity was seen (NF-κB [2]): 100,000 nM

CC(=O)O[C@@]12C[C@@H](C)[C@@]3(O)[C@@H](C=C(CO)C[C@]4(O)C(=O)C(C)=C[C@@H]34)[C@@H]1C2(C)C [Prostratin]
concentration at which NF-κB agonist activity was seen (NF-κB [2]): 1000 nM

Oc1cc(O)cc(/C=C/c2ccc(O)c(O)c2)c1 [Piceatannol]
cytotoxic effect (HEK293 cells): no cytotoxic effect
IC50 (HEK293 cells): > 100000 nM
EC50 (NF-κB [1]): > 100000 nM
effect on NF-κB expression (NF-κB [1]; [4]): agonistic effect
